Where two headings read alike, the source gives them in different places.
Tests used:
[1] = type: in vivo, human
TNFα release [2] = assay: TNFα PK/PD model, lipopolysaccharide-stimulated whole blood ex vivo assay; type: in vivo, human; settings: for Sigmoidicity parameter γ: Imax-model of TNFα inhibition
Method in brief: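 Whole blood was drawn straight into LPS-containing tubes and incubated, then ex vivo TNFα was measured. With PK parameters fixed, one common sigmoid Imax model was fitted for both compounds, driven by a weighted sum of plasma and transduction-compartment concentrations. The weight was estimated from data. The driving concentration was total for the test compound and unbound for the reference steroid. Nonlinear mixed effects, FOCE.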

TNFα release [3] = assay: Simulated dose-response and equipotent dose relationship from the PK/PD model; type: in vivo, human; settings: for TNFα inhibition at the highest studied doses: dose-response curves
Method in brief: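 The fitted PK/PD model was simulated to give dose-response curves, with response defined as average TNFα inhibition over 24 h after 5 consecutive daily oral doses. Confidence intervals came from repeated simulations using parameters sampled from the estimated covariance matrix. Equipotent doses were defined as those giving the same average inhibition. Their confidence intervals accounted simultaneously for the uncertainty of both dose-responses.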

[4] = system: release of the cytokines TNFα, interferon-γ, interleukin-6, interleukin-8, macrophage inflammatory protein-1α and -1β; type: in vivo, human; settings: total plasma concentrations; six pro-inflammatory cytokines
Method in brief: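 Static nonlinear mixed effects sigmoid Imax models related observed total plasma drug concentrations to ex vivo LPS-stimulated release of TNFα, IFN-γ, IL-6, IL-8, MIP-1α and MIP-1β. Data were pooled from the single and multiple ascending dose studies. Lognormal between-subject variability was used, with lognormal residual error (additive on log scale). Models were estimated by FOCE.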

[5] = literature average of plasma protein binding parameters ref 24, 25, 26, 27; cited from earlier work
[6] = type: in vivo, human; remark: listed apart in the source
Method in brief: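 Data pooled from single ascending dose (2–155 mg) and multiple ascending dose (10, 20, 40, 80, 125 mg) studies in healthy volunteers; prediabetic obese cohort and sub-LLOQ (5 nM) data excluded. Two-compartment model with first-order absorption and lag time on total plasma concentrations. Oral dose entered as a linear covariate on relative bioavailability and as a covariate on absorption rate. Lognormal interoccasion variability for days 1 and 5. Fitted by nonlinear mixed effects, FOCE.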

[7] = ref data on file, AstraZeneca; cited from earlier work
[8] = unbound prednisolone, oral (apparent)
[9] = average over 24 hours following 5 consecutive daily doses

Q: With `C[C@]12C=CC(=O)C=C1CC[C@@H]1[C@@H]2[C@@H](O)C[C@@]2(C)[C@H]1CC[C@]2(O)C(=O)CO` [prednisolone] as the compound, how does the half-life ([1]; human, plasma, oral) read?
A: Its half-life is 1.9 h.

Q: What about the “Contribution of the first phase to AUC” value ([1]; unbound prednisolone) of the same compound?
A: Its value is 66%.

Q: And the “Inter-compartment clearance Q” value ([1]; unbound prednisolone)?
A: Its value is 5.81 L/h.

Q: What about the “Mean transit time tm” value ([1]; unbound prednisolone) of the same compound?
A: The value was 0.772 h.

Q: And the “Peripheral volume of distribution Vp” value ([1]; unbound prednisolone)?
A: Its value is 23.6 L.

Q: What about the “Central volume of distribution Vc” value [1, 8] of the same compound?
A: The value was 352 L.

Q: What about the “Clearance CL” value [1, 8] of the same compound?
A: The value was 110 L/h.

Q: What about the “No. of transit compartments n” value ([1]; unbound prednisolone, transit compartment absorption) of the same compound?
A: Its value is 8.11.

Q: And the “Sigmoidicity parameter γ” value (TNFα release [2])?
A: The value was 1.33.

Q: And the “TNFα inhibition at the highest studied doses” value (TNFα release [3]; [9])?
A: Its value is 60–75%.

Q: And the “Equipotent dose of prednisolone” value (TNFα release [3]; equipotent to 40 mg AZD9567, 95% CI of 14–29 mg)?
A: Its value is 20 mg.

Q: What about the “Estimated TNFα inhibition” value (TNFα release [3]; prednisolone 20 mg, average over 24 hours following 5 consecutive daily doses) of the same compound?
A: The value was 43%.

Q: And the “Inhibition of cytokine release” value [4]?
A: Its value is “inhibited the release of the cytokines”.

Q: What about the “Unbound fraction, high limit, literature average” value [5] of the same compound?
A: The value was 53%.

Q: And the “Unbound fraction, low limit, literature average” value [5]?
A: Its value is 9%.

Q: For `CC(C)[C@H](NC(=O)C(C)(F)F)[C@H](Oc1ccc2c(cnn2-c2ccc(=O)n(C)c2)c1)c1ccccc1` [AZD9567], which “Absorption rate constant ka0” value ([6]; absorption rate in the limit of zero dose) is on record?
A: Its value is 38.2 h⁻¹.

Q: What about the “Covariate model (dose on F) s” value ([6]; decrease in relative bioavailability F per mg dose, F=1-s×Dose) of the same compound?
A: Its value is 0.00253 mg⁻¹.

Q: What about the “Covariate model (dose on ka) α” value ([6]; dose-dependent absorption rate) of the same compound?
A: The value was 0.0592 mg⁻¹.

Q: What about the “Covariate model (dose on ka) λ” value ([6]; dose-dependent absorption rate) of the same compound?
A: The value was 0.103.

Q: What about the “Decrease of relative bioavailability” value ([6]; for every additional 4 mg AZD9567 dosed) of the same compound?
A: The value was ~ 1 % unit.

Q: And the half-life ([6]; human, plasma, oral)?
A: Its half-life is 4.4 h.

Q: What about the “Unbound clearance relative to prednisolone” value ([6]; implied by the low fraction unbound) of the same compound?
A: Its value is “more than fivefold higher unbound clearance”.

Q: And the “Intercompartment clearance Q” value ([6]; total AZD9567)?
A: The value was 0.500 L/h.

Q: And the “Peripheral volume of distribution Vp” value ([6]; total AZD9567)?
A: The value was 392 L.

Q: And the “Clearance CL” value ([6]; total AZD9567, oral)?
A: The value was 3.70 L/h.

Q: And the “Central volume of distribution Vc” value ([6]; total AZD9567, oral (apparent))?
A: Its value is 26.8 L.

Q: What about the “Contribution of the first phase to AUC” value ([6]; two-compartment model) of the same compound?
A: Its value is 88%.

Q: And the “Sigmoidicity parameter γ” value (TNFα release [2])?
A: Its value is 1.40.

Q: What about the “Potency as inhibitor of TNFα release relative to prednisolone” value (TNFα release [2]; unbound IC50 4.87 nM vs 17.0 nM) of the same compound?
A: Its value is ~ 3.5 fold.

Q: What about the “Average TNFα inhibition” value (TNFα release [3]; AZD9567 40 mg, average over 24 hours following 5 consecutive daily doses) of the same compound?
A: Its value is 43%.

Q: And the “TNFα inhibition at the highest studied doses” value (TNFα release [3]; [9])?
A: The value was 60–75%.

Q: What about the “Equipotent dose of AZD9567 (95% CI)” value (TNFα release [3]; equipotent to prednisolone 20 mg) of the same compound?
A: The value was 40 mg.

Q: And the “Doses required for equipotency relative to prednisolone” value (TNFα release [3]; in vivo)?
A: The value was “roughly twofold higher doses”.

Q: And the “Inhibition of cytokine release” value [4]?
A: The value was “inhibited the release of the cytokines”.

Q: What about the Unbound fraction [7] of the same compound?
A: The Unbound fraction was “^c Derived from the estimate of IC50 for total AZD9567 concentrations using an unbound fraction of 0.637%”.
